pIC50: −log10 of the molar value.
Legend:
[1] = target: T1, Sterol O-acyltransferase 1 (Rattus norvegicus, UniProt O70536); experiment: In vitro inhibitory concentration against Acyl coenzyme A:cholesterol acyltransferase derived from rat adrenals
T1 sequence (O70536 whole entry): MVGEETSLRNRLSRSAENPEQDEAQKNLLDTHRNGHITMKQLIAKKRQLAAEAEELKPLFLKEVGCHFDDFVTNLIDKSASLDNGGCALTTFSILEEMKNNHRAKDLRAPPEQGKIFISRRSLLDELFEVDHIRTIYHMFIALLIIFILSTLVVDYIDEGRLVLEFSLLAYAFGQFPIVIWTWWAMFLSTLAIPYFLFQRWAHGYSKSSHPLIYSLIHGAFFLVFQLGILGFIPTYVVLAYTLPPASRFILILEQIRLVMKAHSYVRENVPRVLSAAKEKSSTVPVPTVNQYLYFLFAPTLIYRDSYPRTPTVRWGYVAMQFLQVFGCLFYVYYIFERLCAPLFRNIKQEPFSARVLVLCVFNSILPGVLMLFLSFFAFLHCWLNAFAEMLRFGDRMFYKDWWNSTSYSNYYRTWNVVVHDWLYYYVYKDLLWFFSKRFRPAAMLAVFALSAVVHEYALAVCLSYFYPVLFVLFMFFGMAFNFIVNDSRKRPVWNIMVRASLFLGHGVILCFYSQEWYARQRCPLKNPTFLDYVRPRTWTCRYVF
Method in brief: (§1)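 Rat adrenal homogenate in 0.2 M KH2PO4 buffer pH 7.4, 1000g supernatant (microsomal fraction) as enzyme; preincubated with BSA and test compound at graded concentrations, 37 °C 10 min, then [14C]oleoyl-CoA 0.4 µCi, 37 °C 30 min. Lipids extracted, cholesteryl ester isolated by TLC and counted. Triplicate tubes per concentration; IC50 by linear regression of means.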

[2] = target: T2, Sterol O-acyltransferase 1 (Rattus norvegicus) (UniProt O70536); experiment: Serum hypolipidemic activity in rats; format: functional
T2 sequence (whole entry): T1 sequence (O70536 whole entry)
Method in brief: (§2)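 Male CD-1 Sprague-Dawley rats, 140–150 g, fed 1% cholesterol/0.5% cholic acid diet with compound admixed at 0.01% (about 10 mg/kg/day) for 7 days. Serum and liver cholesterol measured by Technicon autoanalyzer methods; expressed as percent of control.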

[3] = target: T2, Sterol O-acyltransferase 1 (Rattus norvegicus); experiment: Liver hypolipidemic activity in rats; format: functional; method in brief: as §2
[4] = target: T1, Sterol O-acyltransferase 1; experiment: In vitro inhibitory concentration against acyl coenzyme A:cholesterol acyltransferase derived from rat adrenals; method in brief: as §1
[5] = target: T2, Sterol O-acyltransferase 1 (Rattus norvegicus); experiment: In vitro percentage inhibition against acyl coenzyme A:cholesterol acyltransferase derived from rat adrenals; set-up: concentration or dose not given beside the values; settings: concentration not given here
Method in brief: (§3)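 Rat adrenal 1000g supernatant (microsomal ACAT) in 0.2 M KH2PO4 pH 7.4 with BSA; test compound at final 5.2 µg/mL, preincubated 37 °C 10 min; [14C]oleoyl-CoA (0.4 µCi) added, 37 °C 30 min. Cholesteryl ester separated by TLC, scintillation counted; mean percent inhibition against compound-free control.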

[6] = target: T2, Sterol O-acyltransferase 1 (Rattus norvegicus); experiment: In vitro percentage inhibition against Acyl coenzyme A:cholesterol acyltransferase derived from rat adrenals; set-up: concentration or dose not given beside the values; settings: concentration not given here; method in brief: as §3

Row | SMILES | pIC50 [1] | SS [2] [%] | LS [3] [%] | pIC50 [4] | inhibition [5] [%] | inhibition [6] [%]
1 | CCCCCCCN(Cc1cccs1)C(=O)Nc1cc(Cl)c(Cl)cc1Cl | 6.32 | 56 | 28 |  |  | 
2 | CCCCCCCCCCN(CCCCCCCCCC)C(=O)Nc1ccc(C)cc1C | 6.20 | 71 | 66 |  |  | 64
3 | Cc1ccc(NC(=O)N(Cc2ccccc2)Cc2ccccc2)cc1C |  | 97 | 60 |  |  | 72
4 | CCCCN(CCCC)C(=O)Nc1cccc(C(C)=O)c1 |  | 64 | 100 |  |  | 51
5 | CCCCc1ccc(NC(=O)N(Cc2ccccc2)Cc2ccccc2)cc1 |  | 62 | 87 |  |  | 91
6 | Cc1cc(Cl)ccc1NC(=O)N(Cc1ccccc1)Cc1ccccc1 | 5.47 | 53 | 26 |  |  | 63
7 | CCCCN(CCCC)C(=O)Nc1cc(Cl)cc(Cl)c1 |  | 76 | 93 | 5.36 | 79 | 
8 | CCCCN(CCCC)C(=O)Nc1cccc(Cl)c1 |  | 105 | 100 | 5.02 | 88 | 
9 | CCCCN(CC(c1ccc(Cl)cc1)c1ccc(Cl)cc1)C(=O)Nc1ccc(C)cc1C |  | 110 | 84 |  |  | 81
10 | O=C(Nc1ccccc1C(F)(F)F)N(Cc1ccccc1)Cc1ccccc1 |  | 165 | 76 |  |  | 68
11 | Cc1ccc(NC(=O)N(Cc2ccccc2)Cc2ccccc2)cc1Cl | 4.72 | 84 | 97 |  |  | 94
12 | O=C(Nc1cc(Cl)cc(Cl)c1)N(Cc1ccccc1)Cc1ccccc1 | 5.40 |  |  |  |  | 86
13 | CCCCN(CCCC)C(=O)Nc1cc(C)ccc1C |  | 127 | 110 |  |  | 96
14 | CCCCCCCCCCCCCCCCCCN(CCCCCCCCCCCCCCCCCC)C(=O)Nc1ccc(C)cc1C |  | 106 | 123 |  |  | -6
15 | CCCCCCCN(CCCCCCC)C(=O)Nc1ccc(C)cc1C | 6.14 | 65 | 15 |  |  | 91
16 | CCCCN(CCCC)C(=O)Nc1ccc(Cl)c(C(F)(F)F)c1 |  |  |  | 4.98 | 87 | 
17 | CCCCN(CCCC)C(=O)Nc1cccc(C(F)(F)F)c1 |  | 100 | 91 |  |  | 75
18 | CCCCN(CCCC)C(=O)Nc1cccc(C)c1 |  |  |  | 5.32 | 78 | 
19 | Cc1c(Cl)cccc1NC(=O)N(Cc1ccccc1)Cc1ccccc1 | 5.08 |  |  |  |  | 84
20 | O=C(Nc1ccc(Cl)cc1C(F)(F)F)N(Cc1ccccc1)Cc1ccccc1 |  | 66 | 57 |  |  | 82
21 | O=C(Nc1ccc(Oc2ccccc2)cc1)N(Cc1ccccc1)Cc1ccccc1 |  | 66 | 89 | 5.49 | 94 | 
22 | CCCCCCCCCCCCN(CCCCCCCCCCCC)C(=O)Nc1ccc(C)cc1C |  | 86 | 120 |  |  | 26
23 | CCCCN(CCCC)C(=O)Nc1cccc(Cl)c1C |  | 87 | 93 | 5.39 | 80 | 
24 | O=C(Nc1cccc(C(F)(F)F)c1)N(Cc1ccccc1)Cc1ccccc1 | 5.54 |  |  |  |  | 94
25 | CCCCN(CCCC)C(=O)Nc1ccc(C)cc1C |  | 81 | 78 | 5.01 | 81 | 

Results, then the compound that gave them:

Row | pIC50 [1] | SS [2] [%] | LS [3] [%] | pIC50 [4] | inhibition [5] [%] | inhibition [6] [%] | SMILES
26 |  | 62 | 64 | 5.17 |  |  | Cc1c(Cl)cccc1NC(=O)N(CCC(C)(C)C)Cc1cccs1
27 |  | 63 | 100 | 5.04 | 94 |  | CCCCc1ccc(NC(=O)N(CCCC)CCCC)cc1
28 | 5.12 | 72 | 62 |  |  |  | CCCCN(Cc1ccccc1)C(=O)Nc1ccc(Cl)cc1C
29 |  | 64 | 46 | 5.25 | 88 |  | CCCCN(Cc1ccc2c(c1)OCO2)C(=O)Nc1ccc(C)cc1C
30 |  | 130 | 87 |  |  | 9 | CCCCCCCC/C=C/CCCCCCCCN(Cc1ccc(CCCC)cc1)C(=O)Nc1ccc(C)cc1C (stereo in doubt; 161)
31 | 6.35 | 47 | 20 |  |  | 69 | Cc1cc(C)c(NC(=O)N(Cc2ccccc2)Cc2ccccc2)cc1C
32 |  | 71 | 70 |  |  | 90 | Cc1ccc(NC(=O)N(CCC(C)CC(C)(C)C)CCC(C)CC(C)(C)C)c(C)c1 (centres undefined)
33 |  | 100 | 85 |  |  | 10 | Cc1ccc(NC(=O)Nc2ccc(C)cc2C)c(C)c1
34 |  | 80 | 106 |  |  | 86 | Cc1ccc(NC(=O)N(CCCCC2CCCCC2)CCCCC2CCCCC2)c(C)c1
35 |  | 100 | 76 | 5.45 | 84 |  | CCCCN(CCCC)C(=O)Nc1cc(C)cc(C)c1
36 |  | 92 | 96 |  |  | 50 | O=C(NCc1ccccc1)Nc1ccccc1Cl
37 |  | 83 | 108 | 4.94 | 91 |  | CCCCN(CCCC)C(=O)Nc1ccc(F)c(Cl)c1
38 |  | 65 | 51 |  |  | 85 | Cc1cccc(NC(=O)N(Cc2ccccc2)Cc2ccccc2)c1C
39 |  | 106 | 107 |  | 14 | 78 | CCCCN(Cc1ccccc1)C(=O)Nc1ccc(C)cc1
40 | 5.43 | 32 | 28 |  |  | 37 | Cc1cc(C)c(NC(=O)N(Cc2ccccc2)Cc2ccccc2)c(C)c1
41 |  | 66 | 65 | 5.33 | 89 |  | Cc1ccc(NC(=O)N(CCC(C)C)CCC(C)C)c(C)c1
42 | 6.48 | 59 | 36 |  |  | 95 | CCCCCCN(CCCCCC)C(=O)Nc1ccc(C)cc1C
43 |  | 83 | 44 |  |  | 88 | COc1ccc(C)cc1NC(=O)N(Cc1ccccc1)Cc1ccccc1
44 |  | 97 | 66 |  |  | 71 | Cc1ccc(Cl)cc1NC(=O)N(Cc1ccccc1)Cc1ccccc1
45 |  | 66 | 73 | 5.17 |  |  | CC(C)(C)CCN(Cc1cccs1)C(=O)Nc1ccc(F)cc1F
46 |  |  |  | 5.11 | 94 |  | O=C(Nc1cccc(Cl)c1)N(Cc1ccccc1)Cc1ccccc1
47 |  |  |  | 5.02 | 96 |  | CCOc1ccc(NC(=O)N(Cc2ccccc2)Cc2ccccc2)cc1
48 |  | 110 | 98 | 5.19 | 91 |  | CCCCN(CCCC)C(=O)Nc1ccc(C)c(Cl)c1
49 |  | 52 | 31 |  |  | 90 | Cc1ccc(NC(=O)N(Cc2ccccc2)Cc2ccccc2)c(C)c1
50 |  | 47 | 22 |  |  | 89 | CCCCCCCCN(CCCCCCCC)C(=O)Nc1ccc(C)cc1C
51 |  | 58 | 56 | 6.01 |  |  | CC(C)(C)CCN(Cc1cccs1)C(=O)Nc1c(Cl)cc(Cl)cc1Cl
52 |  | 92 | 86 | 5.24 | 92 |  | O=C(Nc1cccc(Br)c1)N(Cc1ccccc1)Cc1ccccc1
